# Data published in ChEMBL document CHEMBL1153560, “In vitro activities of doripenem and six comparator drugs against 423 aerobic and anaerobic bacterial isolates from infected diabetic foot wounds” (2008).
# Tested on: Clostridium perfringens
# Test: Antibacterial activity against Clostridium perfringens isolated from patient with diabetic foot infection assessed as percent resistant isolates after 44 to 48 hrs by agar dilution method
# Format: functional
# Procedure, shortened: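 Agar dilution per CLSI M11-A7. Twofold drug dilutions made on the test day and added to molten agar. Replicator-applied inoculum of 10^5 CFU/spot. Drug-free control plates inoculated before and after each drug set. Incubation at 37°C for 44 to 48 h, anaerobic chamber. MIC taken as the lowest concentration giving no growth or a marked change in growth versus controls.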
row,SMILES,Activity
1,CCC[C@@H]1C[C@@H](C(=O)N[C@@H]([C@H]2O[C@H](SC)[C@H](O)[C@@H](O)[C@H]2O)[C@H](C)Cl)N(C)C1 [CLINDAMYCIN],0%
2,C[C@@H](O)[C@H]1C(=O)N2C(C(=O)O)=C(S[C@@H]3CN[C@H](CNS(N)(=O)=O)C3)[C@H](C)[C@H]12 [DORIPENEM],0%
3,C[C@@H](O)[C@H]1C(=O)N2C(C(=O)O)=C(S[C@@H]3CN[C@H](C(=O)Nc4cccc(C(=O)O)c4)C3)[C@H](C)[C@H]12 [ERTAPENEM],0%
4,C[C@@H](O)[C@H]1C(=O)N2C(C(=O)O)=C(SCCNC=N)C[C@H]12 [IMIPENEM ANHYDROUS],0%
5,C[C@@H](O)[C@H]1C(=O)N2C(C(=O)O)=C(S[C@@H]3CN[C@H](C(=O)N(C)C)C3)[C@H](C)[C@H]12 [MEROPENEM],0%
6,Cc1ncc([N+](=O)[O-])n1CCO [METRONIDAZOLE],0%
